# The list is not random: actives were taken first. Their share in the collection is about 2.2%.
# Diaph inh CS = diaphorase inhibition or chemical oxidation counter-screen; diaphorase resazurin-to-resorufin fluorescence, NADH, 16 min; bacterial (C. kluyveri) enzyme, not human; inhibition, % at 20 µM; 190,000 tested, 0.69% active;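 active = primary screen inhibition at 20 µM above a set limit, cut at about 50% in these data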;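 also: plate controls were DMSO with full reaction for no effect and wells lacking NADH for full effect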
#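 Test system: Clostridium kluyveri diaphorase enzyme / Quantity: diaphorase at 0.14 U/mL in enzyme working solution / Incubation: 16-min room-temperature incubation before reading / Benchmarks: NADH-free wells as positive control, DMSO-only neutral wells / Signal: resorufin fluorescence 544/590 nm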
# ROMK primary = modulates human ROMK potassium channel activity | P48048 | B-score at 10 µM | Tet-inducible ROMK, thallium flux fluorescence; actives lie on both sides | 130,000 tested, 2% active;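 active = signal ratio slope over the read window, or its plate-corrected B-score, at least 3 SD from the plate mean, either direction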;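 also: B-score of the F/F0 ratio slope over 7 to 12 s after thallium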
# Target sequence (P48048 whole entry, looked up): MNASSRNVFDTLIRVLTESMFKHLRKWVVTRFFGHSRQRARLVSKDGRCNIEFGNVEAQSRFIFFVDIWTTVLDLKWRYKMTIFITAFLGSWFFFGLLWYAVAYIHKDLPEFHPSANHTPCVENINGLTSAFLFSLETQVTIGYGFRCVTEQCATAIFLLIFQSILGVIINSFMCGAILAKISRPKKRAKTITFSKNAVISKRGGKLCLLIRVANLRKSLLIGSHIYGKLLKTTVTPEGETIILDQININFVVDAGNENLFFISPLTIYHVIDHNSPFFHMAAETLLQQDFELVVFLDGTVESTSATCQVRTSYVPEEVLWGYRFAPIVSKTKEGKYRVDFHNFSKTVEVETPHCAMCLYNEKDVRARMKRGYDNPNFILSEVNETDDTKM
# PMI activator = phosphomannose isomerase (human) activation | P34949 | purified human PMI, coupled resazurin fluorescence, 20 min; hits give high values; 1 = vehicle control, 0 substrate-free wells | activation factor at 20 µM | 190,000 tested, 0.005% active | AID 1214;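 active = activation factor of 2 or more at 20 µM, relative to plate controls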
# PMI act hi M6P = increases human PMI activity with near-saturating mannose 6-phosphate; P34949; coupled PMI enzyme assay, resazurin fluorescence, 20 min; hits give high values; 1 = untreated enzyme, 0 = substrate-free blank; activation factor at 20 µM; 190,000 tested, 0.34% active; AID 1216;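 active = activation factor of 2 or more at 20 µM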
#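 Material: human phosphomannose isomerase with PGI, G6PDH, diaphorase coupling enzymes; amount: PMI at 15 ng/mL final; also added: Mannose-6-phosphate 1.0 mM (near-saturating) plus 0.22 mM NADP+; incubation: enzyme reaction with compound 20 min at room temperature; signal: resorufin fluorescence (Ex 544/Em 590 nm) from resazurin via diaphorase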
# G6PDH CS = L. mesenteroides G6PDH inhibition counter-screen | Purified L. mesenteroides G6PDH, diaphorase/resazurin coupled fluorescence, 45 min | 200,000 tested, 0.12% active | inhibition, % at 5 µM | AID 1020; in the data active = inhibition above about 50%
# Diaphorase act = counter-screen for diaphorase-based assays: diaphorase activators and chemical reducers; Diaphorase/resazurin coupled assay, resorufin fluorescence, 16 min; hits give high values; 1 = vehicle wells, 0 = NADH-free wells; activation factor at 20 µM; 190,000 tested, 0.005% active; AID 1229;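 active = diaphorase activity raised at least twofold by the compound at 20 µM; inactive = activation factor below 2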
#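 Measured by – red resorufin fluorescence at 544/590 nm excitation/emission · Test system – Clostridium kluyveri diaphorase, purified enzyme · Incubation – reaction time 16 min, room temperature · Buffer or medium – 50 mM HEPES pH 7.4 with 4.542 mM MgCl2, 0.005% Tween 20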
# ROMK hit retest = confirmation of human ROMK potassium channel modulators; shares compounds with ROMK primary; ROMK thallium flux, fluorescence ratio; hits give low values; normalized thallium flux (F/F0 slope) at 10 µM; 3,000 tested, 54% active;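 active = Flux at 10 µM at least 3 SD below or above vehicle control mean in one or both replicates; inconclusive = no clear call, values can overlap the other calls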
# Starred values were filed as active, the others as inactive; ? = inconclusive; · = not tested or not shown.
SMILES,Diaph inh CS,ROMK primary,PMI activator,PMI act hi M6P,G6PDH CS,Diaphorase act,ROMK hit retest
CCOC(=O)C1CCN(/C=C2\C(=O)NC(=S)N(CC)C2=O)CC1,9,-0.23,1,1,7,0.9,·
CCOC(=O)C(NC(C)=O)C(OC(C)=O)c1cccc(N(CCCl)CCCl)c1 (stereo not drawn),5,·,1.6,2*,3,0.9,·
CC(C)(O)[C@H]1O[C@H]2CC[C@@]3(C)[C@@](O)(CC[C@H]4Cc5c([nH]c6ccccc56)[C@@]43C)C2=CC1=O,18,0.27,0.9,0.9,-3,0.8,·
Cc1nc2ccccc2c(=O)n1-c1ccc(Cl)cc1[N+](=O)[O-],77*,-0.67,1,1,8,0.2,·
C=C[C@@H]1C[C@@]1(C)[C@@H](NP(=O)(c1ccccc1)c1ccccc1)c1ccccc1,17,0.37,0.9,0.9,6,0.8,·
OCCN1C2CCC1CC(O)(c1ccc(F)cc1)C2 (stereo not drawn),-4,-0.74,1,1,16,1,·
OC1(c2ccc(F)cc2)CC2CCC(C1)N2Cc1nnnn1C1CCCCC1 (stereo not drawn),14,-4.8*,1,0.9,10,0.9,0.057*
O=C(C(=O)N1CCOCC1)c1cn(Cc2ccccc2)c2ccccc12,7,·,0.9,0.9,0,0.9,·
Cn1c(NN=O)nc2ccccc21,-11,0.94,1.1,1.2,-2,1.1,·
CCN(CC)C(=O)c1ccc(NC(=O)Nc2ccccc2F)cc1,20,·,0.9,0.9,2,0.8,·
CSc1nnc([C@@H](N)Cc2ccccc2)o1,20,·,1,1,-1,0.8,·
CCC(=NCCCn1ccnc1)c1c(O)n(-c2ccc(OC)cc2)c(=O)[nH]c1=O,·,-1.6,·,·,·,·,·
Cc1ccc(CN2C(=O)NC(=O)C3(Cc4c(nc5ccccn5c4=O)N4CCCCCC43)C2=O)cc1 (stereo not drawn),12,-2.9*,0.9,1,0,0.9,0.064*
Cc1nc2cc(C(=O)N3CCC4(CC3)OCCO4)ccc2n1-c1ccc(Br)cc1,14,-2.4*,0.9,0.9,5,0.9,·
O=[N+]([O-])/C=C1\NCCN1Cc1ccc(Cl)nc1,17,0.46,0.9,0.9,7,0.8,·
COc1cc2c(cc1OC)-c1c(OC)c(OC)c(OC)c3ccnc(c13)C2=O,55*,-4.8*,0.8,0.5,19,0.5,0.048*
CC1=CC(=O)OC2CC3OC4C[C@@H](C)C5OC6CC7O[C@]8(C)C/C=C\C9OC%10CC%11OC(CC(C)CO)CC(O)[C@]%11(C)OC%10CC9OC8C[C@]7(C)O[C@]6(C)CCC5OC4C[C@]3(C)OC12 (stereo partly drawn),14,·,0.9,1,4,0.9,·
CCCCCSc1cc(OC)c(CCN(C)C)cc1OC,-14,-1.5,1.1,1.1,6,1.1,·
CC(C)Sc1nnc([C@@H](N)Cc2ccccc2)o1,-3,·,1,1.1,8,1,0.078
O=C(CN1CCCCC1)c1ccccc1Cl,-1,·,1.7,2*,1,1,·
Cc1ccccc1-n1c(O)c(/C=N/NC(=O)c2ccncc2)c(=O)[nH]c1=O,·,-0.23,·,·,·,·,·
C[n+]1c(-c2ccccc2)cc(-c2ccc(Cl)cc2)cc1-c1ccccc1,2,-1.4,1,1,-5,1,·
c1ccc(-c2cc(-c3ccccc3)[n+](-c3ccccc3)c(-c3ccccc3)c2)cc1,·,-3.6*,·,·,·,·,0.044*
CN1CCc2nc(N)c(C#N)c(-c3ccccc3)c2C1,-1,·,1,1,0,1,·
O=Cc1c(C(=O)O)n(Cc2ccc(Cl)cc2)c2ccccc12,15,·,1.1,1.1,-6,0.9,0.053*
SMILES,Diaph inh CS,ROMK primary,PMI activator,PMI act hi M6P,G6PDH CS,Diaphorase act,ROMK hit retest
O=[N+]([O-])c1ccc(N2CCCNCC2)c2ncccc12,·,·,·,·,·,·,0.039*
CCN(CC)P(=O)(NC(=O)C(Cl)(Cl)Cl)N(CC)CC.[Cl-].[Cl-].[Cl-].[Nd+3],-10,-0.73,1.2,1.1,10,1.1,·
CCc1ccc(CN2CCN(Cc3ccc(SC)cc3)CC2)cc1,14,·,1.1,1.2,9,0.9,·
O=c1c(C=NCc2cccs2)c(O)n(C2CCCCC2)c(=O)n1C1CCCCC1,15,-1,1,1,1,0.8,·
O=C(c1ccccc1F)c1cn(CC(=O)N2CCCC2)c2ccccc12,-10,·,1,1.1,15,1.1,·
Cc1cc(C)cc(NC2=NCCCS2)c1,8,0.32,0.9,0.9,5,0.9,·
CCn1c(O)c(/C=N/NC(=O)c2ccccc2)c(=O)n(CC)c1=S,·,·,·,·,·,·,0.056*
CN(C)C(=O)Nc1cccc(OC(=O)N(C)C)c1,12,·,0.8,0.8,2,0.9,0.088
CN(CCCCC(=O)/C=N/O)Cc1ccccc1 (tested in a mixture with another compound),3,3.3*,1.1,1.1,-4,1,0.083
COc1ccc(C(O)c2ccccc2OP(=O)(N(C)C)N(C)C)cc1 (stereo not drawn),11,0.95,1.1,1,8,0.9,·
O=c1c(C=NCCN2CCNCC2)c(O)n(C2CCCCC2)c(=O)n1C1CCCCC1,-3,-3.7*,0.9,0.9,-6,1,0.075
Cc1ccc2c(c1)C1CN(C)CCC1N2C(=O)/C=C/c1ccc2c(c1)OCO2 (stereo not drawn),0,-0.43,1,1,4,1,·
COc1ccccc1-n1c(O)c(/C=N/N2CCCCC2)c(=O)n(-c2ccccc2OC)c1=S,·,0.071,·,·,·,·,·
Cc1cccc(N2C(=O)NC(=O)/C(=C\c3cc(C)n(-c4sc5c(c4C#N)CCCC5)c3C)C2=O)c1C,28,·,0.9,1,2,0.7,·
c1ccc2c(c1)CC1CNCc3cccc(c31)S2 (stereo not drawn),6,-2.8*,0.9,0.9,-4,0.9,0.054*
CCOC(=O)c1c(C)n(Cc2ccco2)c2ccc(O)cc12,17,·,0.8,1,11,0.8,·
Cc1ccccc1-n1c(O)c(C=NCCN2CCOCC2)c(=O)[nH]c1=O,12,·,1,1,-9,0.9,·

# High-throughput results deposited in PubChem BioAssay by several laboratories.
